# Source: PubChem BioAssay (Johns Hopkins Ion Channel Center)
# hERG protect: hERG rescue from dofetilide block, primary screen, cell-based, CHO-hERG, FluxOR thallium flux, dofetilide IC70 | actives 0.51% (n = 310,000) | activation (rescue from dofetilide block), less the hit threshold, % at 10 µM | dofetilide IC70 present | Voltage-gated inwardly rectifying potassium channel KCNH2 (Homo sapiens), Q12809;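 active means activation above the mean of controls blocked by dofetilide plus 5 SD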;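 further: thallium influx through hERG after potassium depolarization seen as dye fluorescence rise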
# KCNK3 block: human KCNK3 channel inhibitors, primary screen, CHO cells, FluxOR thallium flux, B-score; Potassium channel subfamily K member 3 (Homo sapiens), O14649; FluxOR fluorescence; hits give low values; B-score at 10 µM; actives 0.84% (n = 340,000); AID 602410, 2012;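 active means B-score under library mean minus 4 SD, starting fluorescence ratio at most library mean plus 5 SD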;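 further: more negative B-score means stronger inhibition of thallium flux through KCNK3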
# Kir21 inh: inhibitors of mouse Kir2.1 inward-rectifier potassium channel. Inward rectifier potassium channel 2 (Mus musculus), P35561. HEK293-Kir2.1, FluxOR thallium flux fluorescence; hits give low values. B-score at 10 µM. actives 0.85% (n = 310,000). AID 1672, 2009;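 active means fluorescence ratio B-score at or below minus 3 SD of library scores, with starting-brightness B-score within 2 SD, cut at about -4.2 in these data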;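 further: channel flux triggered by added potassium and thallium sulfate stimulus; B-score of peak minus minimum fluorescence over baseline after thallium stimulus; more negative B-score means stronger Kir2.1 block with less thallium influx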
# KCNQ1 act: potentiators or activators of KCNQ1 channel, primary screen, cell-based, thallium flux, high-throughput; Potassium voltage-gated channel subfamily KQT member 1 (Homo sapiens), P51787; CHO-K1 KCNQ1, thallium flux FluxOR fluorescence; hits give high values; B-score at 10 µM; actives 0.35% (n = 310,000);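 active means fluorescence ratio B-score, a plate-corrected score, at least three library SD, with initial intensity B-score within 5 SD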
# Target sequence (P51787 whole entry, looked up): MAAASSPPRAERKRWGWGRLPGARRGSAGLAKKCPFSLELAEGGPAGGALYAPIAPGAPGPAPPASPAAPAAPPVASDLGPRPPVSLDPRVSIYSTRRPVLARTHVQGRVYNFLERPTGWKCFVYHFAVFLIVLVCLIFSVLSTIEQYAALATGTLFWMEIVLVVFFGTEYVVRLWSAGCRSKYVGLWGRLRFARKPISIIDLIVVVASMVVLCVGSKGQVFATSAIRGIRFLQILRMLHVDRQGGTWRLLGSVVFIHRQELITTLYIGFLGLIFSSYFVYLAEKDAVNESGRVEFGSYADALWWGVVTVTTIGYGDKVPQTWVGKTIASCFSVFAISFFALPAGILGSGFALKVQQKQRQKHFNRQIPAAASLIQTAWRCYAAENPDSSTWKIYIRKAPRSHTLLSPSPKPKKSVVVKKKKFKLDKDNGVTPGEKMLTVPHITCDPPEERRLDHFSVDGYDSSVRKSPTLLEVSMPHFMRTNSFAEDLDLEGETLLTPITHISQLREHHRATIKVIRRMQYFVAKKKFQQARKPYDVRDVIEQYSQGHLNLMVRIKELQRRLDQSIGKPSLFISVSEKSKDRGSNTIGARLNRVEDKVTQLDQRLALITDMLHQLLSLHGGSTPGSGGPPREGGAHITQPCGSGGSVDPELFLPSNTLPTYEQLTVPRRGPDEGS
#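 assay system = CHO-K1 cells stably expressing KCNQ1 | medium = assay buffer, equal DMSO in all wells | timing = 37 °C overnight plating, 90-min dark dye load, 20-min compound pretreatment | measured by = kinetic FluxOR thallium fluorescence, 10-s 1-Hz baseline, 110-s post-stimulus read | measure = fluorescence change relative to baseline, converted to B score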
# KCNK9 inh: KCNK9 potassium channel inhibitors, primary screen, HEK293 cells, thallium flux | Potassium channel subfamily K member 9 (Homo sapiens), Q9NPC2 | FluxOR thallium flux fluorescence; hits give low values | B-score at 10 µM | actives 1.2% (n = 310,000) | AID 488922, 2010;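 active means ratio B-score over 3 SD below the library mean, with starting fluorescence within 5 SD of its mean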;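 further: negative B-score means less thallium flux so channel inhibition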
# KCNQ1 block: inhibitors of human KCNQ1 channel, primary screen, cell-based, thallium flux, high-throughput; Potassium voltage-gated channel subfamily KQT member 1 (Homo sapiens), P51787; CHO-K1 KCNQ1, FluxOR thallium flux fluorescence; hits give high values; B-score at 10 µM; actives 1.3% (n = 310,000); AID 2642, 2010;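 active means compounds whose thallium flux B-score, printed positive for inhibition, exceeds three library SD while starting fluorescence stays within three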;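 further: channel opened by potassium depolarization with thallium stimulus after 20 min compound exposure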
# KCNK3 inh conf: retest of human KCNK3 channel inhibitors, confirmation, CHO cells, FluxOR thallium flux, triplicate; ratio percent of control, % at 10 µM; FluxOR fluorescence; 0% buffer, 100% carvedilol maximal block; actives 99% (n = 2,400); shares compounds with KCNK3 block;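 active means ratio percent of control, averaged over triplicates, above buffer control mean plus 5 SD, cut at about 64% in these data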;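 further: ratio is the fluorescence rise from min to max over baseline after thallium stimulus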
# KCNK3 noninduced: thallium flux inhibition in non-induced cells, primary screen, counter-screen for KCNK3 inhibitor project, cell-based, non-induced KCNK3 line, FluxOR thallium, triplicate | thallium flux ratio (lower = more inhibition) at 10 µM | shares compounds with KCNK3 block | actives 40% (n = 2,400) | non-induced KCNK3 parental cells; hits give low values;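 active means thallium flux ratio, averaged over three wells, more than 5 SD below the buffer control mean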;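 further: host cells are CHO cells without KCNK3 induction; ratio is peak minus trough fluorescence over baseline then normalized to buffer controls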
# Active calls of the source: *; i = inactive; / = no result given. Only some compounds are listed: those with a hit (about 3.8% of all), similar ones and a draw of the others.
SMILES,hERG protect,KCNK3 block,Kir21 inh,KCNQ1 act,KCNK9 inh,KCNQ1 block,KCNK3 inh conf,KCNK3 noninduced
O=C(N/N=C/c1c[nH]c2ccccc12)c1ccn(Cc2ccc(Cl)cc2Cl)n1,-6.4,-9.3*,-0.37,i,i,i,106.3*,0.15*
COc1ccc(CN2CCN(C(=O)CCC(=O)Nc3nnc(C4CCCCC4)s3)CC2)cc1F,-15.4,i,0.51,i,i,i,/,/
O=C(Cn1c(CO)nc2ccccc21)Nc1cc(C(F)(F)F)ccc1N1CCOCC1,-5.9,-10.2*,-0.37,i,i,i,65.7*,i
CC(C)OC(=O)c1ccc(NC(=O)c2ccco2)cc1,-10.1,-9.8*,-1.44,i,i,i,91.0*,i
COc1ccccc1OCCCCCc1c(C)n[nH]c1C,-15.8,i,-1.39,i,i,i,/,/
CCc1[nH]nc(C(=O)N2CCCC(N3CCN(c4ccccc4C)CC3)C2)c1C (centres undefined),-8.7,i,1.13,i,i,i,/,/
CC(=O)OC(C)=O,/,i,/,/,/,/,/,/
Cc1ccc(-c2cc(-c3ccccc3)nc(Cl)n2)cc1,-7.4,-10.8*,1,i,i,i,130.3*,0.115*
COc1ccc(CN(C)C(C)C(=O)Nc2cccc3ccccc23)cc1 (centres undefined),-11.5,-9.65*,-0.06,i,i,i,120.7*,0.156*
C/C(=N\N=C1\NC(=O)C(Cc2ccccc2)S1)c1ccccc1 (centres undefined),-2.7,-10.3*,1.04,i,i,i,102.7*,0.157*
CC1(c2ccccc2Cl)NC(=O)N(CC(=O)NCc2ccc3c(c2)OCO3)C1=O (centres undefined),-3.6,i,-0.6,i,i,i,/,/
Cc1noc(C)c1S(=O)(=O)Nc1ccc(C(=O)N2CCc3ccccc3C2)cc1,-6.1,-9.14*,0.22,i,i,i,59.7*,i
Cc1ccc(-n2nc3ccc(N)cc3n2)cc1Cl,-1.7,i,-0.1,i,i,i,/,/
CCCN1CCc2c(sc(NC(=O)c3ccc(S(=O)(=O)N4CCN(C(=O)OCC)CC4)cc3)c2C(N)=O)C1,-20.2,-11.3*,-3.15,i,i,6*,125.0*,0.0933*
CCOC(=O)c1cnc(-n2nc(C)cc2C)nc1NC1CCCC1,-30.0,-9.39*,-0.06,i,i,i,131.0*,0.107*
O=C(O)C(=O)/C(=C\c1cccc2ccccc12)c1ccc2ccccc2n1,-2.5,-9.09*,0.01,i,i,i,137.3*,i
COc1ccc(C(=O)COc2ccccc2C(=O)Nc2ccccc2)cc1,-5.1,-9.84*,0.39,i,i,i,108.3*,0.16*
Cc1ccc2nc3c(cc2c1)c(NC(=O)C(C)(C)C)nn3CC(C)C,-2.1,i,0.29,i,i,i,/,/
Cc1ccc(S(=O)(=O)NC(C)C(=O)NC(C)c2cccs2)cc1 (centres undefined),-8.4,i,1.15,i,i,i,/,/
Cn1c(SCCOc2ccccc2F)nc2ccccc2c1=O,-12.0,-12.9*,1.25,i,i,i,110.0*,i
